Data from PMC5538437 (Genes & Development, 2017).
Substitutions are numbered along the chain they refer to. Names may count otherwise. Values belong to the molecule of their own block, whether it stands above or below them.

What was measured:
[1] = target: T1, 4EHP used for ITC, wild type (human, UniProt O60573 1-245); assay: ITC
T1 sequence: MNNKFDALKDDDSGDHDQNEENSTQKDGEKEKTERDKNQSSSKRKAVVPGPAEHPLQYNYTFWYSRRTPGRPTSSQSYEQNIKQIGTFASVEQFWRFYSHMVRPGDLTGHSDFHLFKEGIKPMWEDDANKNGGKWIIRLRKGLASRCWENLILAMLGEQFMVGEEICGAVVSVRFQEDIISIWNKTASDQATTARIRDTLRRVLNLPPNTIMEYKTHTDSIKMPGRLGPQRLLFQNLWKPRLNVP

4EHP S99N used for ITC = target: T2, 4EHP S99N used for ITC (human, UniProt O60573 1-245, S99N); assay: ITC
T2 sequence: T1 sequence with S99N

[2] = target: T3, 4EHP-His6 (residues A52–F234), RE-LL mutant, of the competition assays (human, UniProt O60573 52-234, R103L | E149L); assay: pull-down
T3 sequence: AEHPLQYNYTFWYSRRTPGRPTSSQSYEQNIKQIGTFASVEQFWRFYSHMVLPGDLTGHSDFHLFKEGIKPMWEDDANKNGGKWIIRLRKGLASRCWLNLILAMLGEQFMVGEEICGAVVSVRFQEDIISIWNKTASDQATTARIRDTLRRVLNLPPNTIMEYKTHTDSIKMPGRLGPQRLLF

endogenous GYF2 = assay: Pull-down of GYF2 by tagged 4EHP in HEK293T cells; format: binding, human; conditions: Western blot
Method in brief: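 Streptavidin pull-downs used HEK293T lysates containing RNase A and expressed V5-SBP-4EHP, wild type or mutants. V5-SBP-MBP was the negative control. Inputs (1–1.5%) and bound fractions (up to 30% for GYF2) were analysed by Western blot with anti-V5 and anti-GYF2 antibodies, using ECL detection.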

endogenous GYF1 = assay: Pull-down of GYF1 by tagged 4EHP in HEK293T cells; format: binding, human; conditions: V5-SBP-4EHP, Western blot
4EHP = assay: Pull-down / coimmunoprecipitation with 4EHP in HEK293T cell lysates; format: binding, human; conditions: Western blot; for interaction with 4EHP in cells, overexpressed binding partner: HEK293T cells, GFP-tagged protein and V5-SBP-4EHP
Method in brief: (§1)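 Streptavidin-bead pull-down from RNase A-treated HEK293T lysates of cells expressing V5-SBP-tagged 4EHP or eIF4E (wild type or mutants). Co-bound endogenous GYF2, 4E-T and 4E-BP1 were probed; for 4EHP, co-expressed GFP-4E-BP1 was also probed, with V5-SBP-MBP as negative control. Inputs and bound fractions were analysed by Western blot with anti-V5, anti-GFP, anti-GYF2 and other antibodies, using ECL detection.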

eIF4E = assay: Pull-down / coimmunoprecipitation with eIF4E in HEK293T cell lysates; format: binding, human; conditions: streptavidin pull-down, Western blot
Method in brief: as §1

Kd [1]: 55 nM | Kd (4EHP S99N used for ITC): 4 nM
B1: 4E-BP1 peptide, ITC (peptide)
chain: TRIIYDRKFLMECRNSPVTKTPPRDLPTIPGVTS

binding result [2]: binds
B2: 4E-BP1 peptide (residues T50–S83) with C-terminal GB1 tag, of the competition assays (domain or fragment)
chain: B1 chain

Kd [1]: 14 nM
B3: GYF2 C+L+NC peptide, ITC (peptide)
chain: KYKLADYRYGREEMLALFLKDNKIPSDLLDKEFLPILQ

B4: 4EHP RE-LL: 4EHP R103L, E149L; auxiliary surface mutant (protein)
chain: T1 sequence with R103L, E149L
binding to endogenous GYF2 (endogenous GYF2): strongly reduced binding to endogenous GYF2 | binding to endogenous GYF1 (endogenous GYF1): disrupted binding to endogenous GYF1

B5: 4EHP S99N: 4EHP S99N; dorsal surface mutant (protein, UniProt O60573 1-245, looked up, variant S99N)
Eukaryotic translation …: T1 sequence with S99N
binding to endogenous GYF2 (endogenous GYF2): Binding of GYF2 was not affected by the S99N mutation

B6: 4EHP cap: 4EHP W124A; cap-binding pocket mutant (protein, UniProt O60573 1-245, looked up, variant W124A)
Eukaryotic translation …: T1 sequence with W124A
binding to endogenous GYF2 (endogenous GYF2): still binds to GYF1/2

B7: 4E-T: Hs 4E-T Q9NRA8, full-length (1–985) (protein)
chain: MDRRSMGETESGDAFLDLKKPPASKCPHRYTKEELLDIKELPHSKQRPSCLSEKYDSDGVWDPEKWHASLYPASGRSSPVESLKKELDTDRPSLVRRIVDPRERVKEDDLDVVLSPQRRSFGGGCHVTAAVSSRRSGSPLEKDSDGLRLLGGRRIGSGRIISARTFEKDHRLSDKDLRDLRDRDRERDFKDKRFRREFGDSKRVFGERRRNDSYTEEEPEWFSAGPTSQSETIELTGFDDKILEEDHKGRKRTRRRTASVKEGIVECNGGVAEEDEVEVILAQEPAADQEVPRDAVLPEQSPGDFDFNEFFNLDKVPCLASMIEDVLGEGSVSASRFSRWFSNPSRSGSRSSSLGSTPHEELERLAGLEQAILSPGQNSGNYFAPIPLEDHAENKVDILEMLQKAKVDLKPLLSSLSANKEKLKESSHSGVVLSVEEVEAGLKGLKVDQQVKNSTPFMAEHLEETLSAVTNNRQLKKDGDMTAFNKLVSTMKASGTLPSQPKVSRNLESHLMSPAEIPGQPVPKNILQELLGQPVQRPASSNLLSGLMGSLEPTTSLLGQRAPSPPLSQVFQTRAASADYLRPRIPSPIGFTPGPQQLLGDPFQGMRKPMSPITAQMSQLELQQAALEGLALPHDLAVQAANFYQPGFGKPQVDRTRDGFRNRQQRVTKSPAPVHRGNSSSPAPAASITSMLSPSFTPTSVIRKMYESKEKSKEEPASGKAALGDSKEDTQKASEENLLSSSSVPSADRDSSPTTNSKLSALQRSSCSTPLSQANRYTKEQDYRPKATGRKTPTLASPVPTTPFLRPVHQVPLVPHVPMVRPAHQLHPGLVQRMLAQGVHPQHLPSLLQTGVLPPGMDLSHLQGISGPILGQPFYPLPAASHPLLNPRPGTPLHLAMVQQQLQRSVLHPPGSGSHAAAVSVQTTPQNVPSRSGLPHMHSQLEHRPSQRSSSPVGLAKWFGSDVLQQPLPSMPAKVISVDELEYRQ
interaction with 4EHP in cell lysates, endogenous binding partner (4EHP; HEK293T cell lysates, streptavidin pull-down): interacted with both eIF4E and 4EHP | interaction with eIF4E in cell lysates (eIF4E): interacted with both eIF4E and 4EHP

B8: GYF2 A1*: GYF2 P78D, L79A; auxiliary site 1 mutant (protein, UniProt Q6Y7W6 2-1299, looked up, variant P78D L79A)
GRB10-interacting GYF protein …: AAETQTLNFGPEWLRALSSGGSITSPPLSPALPKYKLADYRYGREEMLALFLKDNKIPSDLLDKEFLPILQEEPLPDAALVPFTEEEQRNFSMSVNSAAVLRLTGRGGGGTVVGAPRGRSSSRGRGRGRGECGFYQRSFDEVEGVFGRGGGREMHRSQSWEERGDRRFEKPGRKDVGRPNFEEGGPTSVGRKHEFIRSESENWRIFREEQNGEDEDGGWRLAGSRRDGERWRPHSPDGPRSAGWREHMERRRRFEFDFRDRDDERGYRRVRSGSGSIDDDRDSLPEWCLEDAEEEMGTFDSSGAFLSLKKVQKEPIPEEQEMDFRPVDEGEECSDSEGSHNEEAKEPDKTNKKEGEKTDRVGVEASEETPQTSSSSARPGTPSDHQSQEASQFERKDEPKTEQTEKAEEETRMENSLPAKVPSRGDEMVADVQQPLSQIPSDTASPLLILPPPVPNPSPTLRPVETPVVGAPGMGSVSTEPDDEEGLKHLEQQAEKMVAYLQDSALDDERLASKLQEHRAKGVSIPLMHEAMQKWYYKDPQGEIQGPFNNQEMAEWFQAGYFTMSLLVKRACDESFQPLGDIMKMWGRVPFSPGPAPPPHMGELDQERLTRQQELTALYQMQHLQYQQFLIQQQYAQVLAQQQKAALSSQQQQQLALLLQQFQTLKMRISDQNIIPSVTRSVSVPDTGSIWELQPTASQPTVWEGGSVWDLPLDTTTPGPALEQLQQLEKAKAAKLEQERREAEMRAKREEEERKRQEELRRQQEEILRRQQEEERKRREEEELARRKQEEALRRQREQEIALRRQREEEERQQQEEALRRLEERRREEEERRKQEELLRKQEEEAAKWAREEEEAQRRLEENRLRMEEEAARLRHEEEERKRKELEVQRQKELMRQRQQQQEALRRLQQQQQQQQLAQMKLPSSSTWGQQSNTTACQSQATLSLAEIQKLEEERERQLREEQRRQQRELMKALQQQQQQQQQKLSGWGNVSKPSGTTKSLLEIQQEEARQMQKQQQQQQQHQQPNRARNNTHSNLHTSIGNSVWGSINTGPPNQWASDLVSSIWSNADTKNSNMGFWDDAVKEVGPRNSTNKNKNNASLSKSVGVSNRQNKKVEEEEKLLKLFQGVNKAQDGFTQWCEQMLHALNTANNLDVPTFVSFLKEVESPYEVHDYIRAYLGDTSEAKEFAKQFLERRAKQKANQQRQQQQLPQQQQQQPPQQPPQQPQQQDSVWGMNHSTLHSVFQTNQSNNQQSNFEAVQSGKKKKKQKMVRADPSLLGFSVNASSERLNMGEIETLDDY
interaction with 4EHP in cells, overexpressed binding partner (4EHP): did not affect binding to overexpressed 4EHP in human cells

B9: GYF1 A2+3*: GYF1 E86A, N95F; auxiliary site 2 mutant (listed as A2*) (protein, UniProt O75420 1-1035, looked up, variant E86A N95F)
GRB10-interacting GYF protein …: MAAETLNFGPEWLRALSGGGSVASPPPSPAMPKYKLADYRYGREEMLALYVKENKVPEELQDKEFAAVLQDEPLQPLALEPLTEEAQRNFSLSVFSVAVLRLMGKGAGPPLAGTSRGRGSTRSRGRGRGDSCFYQRSIEEGDGAFGRSPREIQRSQSWDDRGERRFEKSARRDGARCGFEEGGAGPRKEHARSDSENWRSLREEQEEEEEGSWRLGAGPRRDGDRWRSASPDGGPRSAGWREHGERRRKFEFDLRGDRGGCGEEEGRGGGGSSHLRRCRAPEGFEEDKDGLPEWCLDDEDEEMGTFDASGAFLPLKKGPKEPIPEEQELDFQGLEEEEEPSEGLEEEGPEAGGKELTPLPPQEEKSSSPSPLPTLGPLWGTNGDGDETAEKEPPAAEDDIRGIQLSPGVGSSAGPPGDLEDDEGLKHLQQEAEKLVASLQDSSLEEEQFTAAMQTQGLRHSAAATALPLSHGAARKWFYKDPQGEIQGPFTTQEMAEWFQAGYFSMSLLVKRGCDEGFQPLGEVIKMWGRVPFAPGPSPPPLLGNMDQERLKKQQELAAAALYQQLQHQQFLQLVSSRQLPQCALREKAALGDLTPPPPPPPQQQQQQLTAFLQQLQALKPPRGGDQNLLPTMSRSLSVPDSGRLWDVHTSASSQSGGEASLWDIPINSSTQGPILEQLQLQHKFQERREVELRAKREEEERKRREEKRRQQQQEEQKRRQEEEELFRRKHVRQQELLLKLLQQQQAVPVPPAPSSPPPLWAGLAKQGLSMKTLLELQLEGERQLHKQPPPREPARAQAPNHRVQLGGLGTAPLNQWVSEAGPLWGGPDKSGGGSSGLGLWEDTPKSGGSLVRGLGLKNSRSSPSLSDSYSHLSGRPIRKKTEEEEKLLKLLQGIPRPQDGFTQWCEQMLHTLSATGSLDVPMAVAILKEVESPYDVHDYIRSCLGDTLEAKEFAKQFLERRAKQKASQQRQQQQEAWLSSASLQTAFQANHSTKLGPGEGSKAKRRALMLHSDPSILGYSLHGSSGEIESVDDY
interaction with 4EHP in cells, overexpressed binding partner (4EHP): did not affect binding to overexpressed 4EHP in human cells
